Measurements reported in ChEMBL document CHEMBL3351863, “Optimization of 2-phenyl-pyrimidine-4-carboxamides towards potent, orally bioavailable and selective P2Y(12) antagonists for inhibition of platelet aggregation” (Bioorg Med Chem Lett, 2014).
The source made the active and inactive calls. The rule behind the calls is not given here.

Experiments:
[1] = target: P2Y purinoceptor 4 (Homo sapiens) (UniProt P51582); assay: Antagonist activity against P2Y4 (unknown origin) assessed as inhibition of agonist binding up to 10 uM
[2] = target: T1, P2X purinoceptor 3 (Homo sapiens) (UniProt P56373); assay: Antagonist activity against P2X3 (unknown origin)
T1 sequence (whole entry): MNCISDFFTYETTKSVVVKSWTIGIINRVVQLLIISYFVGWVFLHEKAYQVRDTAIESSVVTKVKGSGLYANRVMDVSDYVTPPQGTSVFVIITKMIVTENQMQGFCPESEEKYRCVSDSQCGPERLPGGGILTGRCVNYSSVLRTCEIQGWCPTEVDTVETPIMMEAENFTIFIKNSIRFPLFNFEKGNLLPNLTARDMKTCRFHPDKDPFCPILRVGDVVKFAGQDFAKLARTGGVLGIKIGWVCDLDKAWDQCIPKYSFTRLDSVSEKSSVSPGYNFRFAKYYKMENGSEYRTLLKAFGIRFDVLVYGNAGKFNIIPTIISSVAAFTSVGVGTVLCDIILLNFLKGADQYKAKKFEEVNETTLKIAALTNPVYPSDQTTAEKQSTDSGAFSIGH

[3] = target: T2, P2Y purinoceptor 13 (Homo sapiens) (UniProt Q9BPV8); assay: Antagonist activity against P2Y13 (unknown origin) assessed as inhibition of agonist binding up to 10 uM
T2 sequence (whole entry): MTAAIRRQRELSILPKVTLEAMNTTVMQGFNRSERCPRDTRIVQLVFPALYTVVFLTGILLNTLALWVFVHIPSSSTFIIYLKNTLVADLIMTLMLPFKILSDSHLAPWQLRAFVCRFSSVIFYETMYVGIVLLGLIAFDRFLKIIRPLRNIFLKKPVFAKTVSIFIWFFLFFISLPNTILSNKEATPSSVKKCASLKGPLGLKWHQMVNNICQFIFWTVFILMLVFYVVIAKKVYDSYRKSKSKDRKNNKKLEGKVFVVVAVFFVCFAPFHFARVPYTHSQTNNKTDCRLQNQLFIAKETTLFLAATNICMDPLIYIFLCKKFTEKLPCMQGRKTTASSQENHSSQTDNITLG

[4] = target: T3, P2X purinoceptor 1 (Homo sapiens) (UniProt P51575); assay: Antagonist activity against P2X1 (unknown origin)
T3 sequence (whole entry): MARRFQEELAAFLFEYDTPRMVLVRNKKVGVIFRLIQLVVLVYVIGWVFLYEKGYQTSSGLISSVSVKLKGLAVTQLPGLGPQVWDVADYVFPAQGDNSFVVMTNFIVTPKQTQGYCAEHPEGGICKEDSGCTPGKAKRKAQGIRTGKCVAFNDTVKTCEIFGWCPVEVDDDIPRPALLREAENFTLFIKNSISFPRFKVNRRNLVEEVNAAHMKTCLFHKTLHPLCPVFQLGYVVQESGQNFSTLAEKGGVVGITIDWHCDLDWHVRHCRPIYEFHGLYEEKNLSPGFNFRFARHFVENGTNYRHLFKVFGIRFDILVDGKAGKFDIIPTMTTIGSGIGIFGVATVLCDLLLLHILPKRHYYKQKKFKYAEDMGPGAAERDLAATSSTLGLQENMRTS

[5] = target: T4, P2X purinoceptor 4 (Homo sapiens) (UniProt Q99571); assay: Antagonist activity against P2X4 (unknown origin)
T4 sequence (whole entry): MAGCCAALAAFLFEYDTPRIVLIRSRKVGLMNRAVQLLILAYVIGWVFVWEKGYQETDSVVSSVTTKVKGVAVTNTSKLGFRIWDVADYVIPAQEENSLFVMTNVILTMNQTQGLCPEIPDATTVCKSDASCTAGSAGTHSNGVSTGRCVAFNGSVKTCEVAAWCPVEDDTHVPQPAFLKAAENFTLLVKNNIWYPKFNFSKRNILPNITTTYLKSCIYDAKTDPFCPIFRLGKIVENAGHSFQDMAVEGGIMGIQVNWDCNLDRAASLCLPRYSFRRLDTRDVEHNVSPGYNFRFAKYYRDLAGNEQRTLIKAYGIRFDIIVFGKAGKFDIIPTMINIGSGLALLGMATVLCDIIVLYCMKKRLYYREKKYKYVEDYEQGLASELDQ

[6] = target: P2Y purinoceptor 6 (Homo sapiens) (UniProt Q15077); assay: Antagonist activity against P2Y6 (unknown origin) assessed as inhibition of agonist binding up to 10 uM
[7] = target: P2Y purinoceptor 2 (Homo sapiens) (UniProt P41231); assay: Antagonist activity against P2Y2 (unknown origin) assessed as inhibition of agonist binding up to 10 uM
[8] = target: T5, P2X purinoceptor 2 (Homo sapiens) (UniProt Q9UBL9); assay: Antagonist activity against P2X2 (unknown origin)
T5 sequence (whole entry): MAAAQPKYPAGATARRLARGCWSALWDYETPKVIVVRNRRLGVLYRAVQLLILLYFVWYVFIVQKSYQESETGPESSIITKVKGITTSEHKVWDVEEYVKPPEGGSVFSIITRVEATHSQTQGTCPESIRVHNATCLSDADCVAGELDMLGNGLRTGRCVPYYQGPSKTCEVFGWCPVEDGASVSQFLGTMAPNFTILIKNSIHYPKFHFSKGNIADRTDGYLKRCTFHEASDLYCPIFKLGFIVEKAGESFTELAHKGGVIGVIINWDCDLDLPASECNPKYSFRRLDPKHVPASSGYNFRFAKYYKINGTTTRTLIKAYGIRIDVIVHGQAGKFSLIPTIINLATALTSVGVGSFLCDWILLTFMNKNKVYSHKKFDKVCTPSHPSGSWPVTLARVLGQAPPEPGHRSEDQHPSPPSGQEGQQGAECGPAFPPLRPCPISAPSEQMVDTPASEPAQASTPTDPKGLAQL

[9] = target: T6, P2Y purinoceptor 11 (Homo sapiens) (UniProt Q96G91); assay: Antagonist activity against P2Y11 (unknown origin) assessed as inhibition of agonist binding up to 10 uM
T6 sequence (whole entry): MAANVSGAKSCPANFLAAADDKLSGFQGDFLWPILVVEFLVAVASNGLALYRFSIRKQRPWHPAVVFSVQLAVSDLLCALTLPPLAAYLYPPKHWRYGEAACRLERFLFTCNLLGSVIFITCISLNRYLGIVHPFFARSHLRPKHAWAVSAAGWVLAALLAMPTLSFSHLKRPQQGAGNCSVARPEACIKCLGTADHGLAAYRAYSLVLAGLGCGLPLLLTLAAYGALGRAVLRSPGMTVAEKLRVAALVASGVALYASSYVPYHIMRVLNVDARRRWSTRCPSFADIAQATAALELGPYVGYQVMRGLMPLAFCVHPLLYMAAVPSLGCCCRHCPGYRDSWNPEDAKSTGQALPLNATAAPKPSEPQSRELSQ

[10] = target: P2Y purinoceptor 1 (Homo sapiens) (UniProt P47900); assay: Antagonist activity against P2Y1 (unknown origin) assessed as inhibition of agonist binding up to 10 uM
[11] = target: T7, P2X purinoceptor 7 (Homo sapiens) (UniProt Q99572); assay: Antagonist activity against P2X7 (unknown origin)
T7 sequence (whole entry): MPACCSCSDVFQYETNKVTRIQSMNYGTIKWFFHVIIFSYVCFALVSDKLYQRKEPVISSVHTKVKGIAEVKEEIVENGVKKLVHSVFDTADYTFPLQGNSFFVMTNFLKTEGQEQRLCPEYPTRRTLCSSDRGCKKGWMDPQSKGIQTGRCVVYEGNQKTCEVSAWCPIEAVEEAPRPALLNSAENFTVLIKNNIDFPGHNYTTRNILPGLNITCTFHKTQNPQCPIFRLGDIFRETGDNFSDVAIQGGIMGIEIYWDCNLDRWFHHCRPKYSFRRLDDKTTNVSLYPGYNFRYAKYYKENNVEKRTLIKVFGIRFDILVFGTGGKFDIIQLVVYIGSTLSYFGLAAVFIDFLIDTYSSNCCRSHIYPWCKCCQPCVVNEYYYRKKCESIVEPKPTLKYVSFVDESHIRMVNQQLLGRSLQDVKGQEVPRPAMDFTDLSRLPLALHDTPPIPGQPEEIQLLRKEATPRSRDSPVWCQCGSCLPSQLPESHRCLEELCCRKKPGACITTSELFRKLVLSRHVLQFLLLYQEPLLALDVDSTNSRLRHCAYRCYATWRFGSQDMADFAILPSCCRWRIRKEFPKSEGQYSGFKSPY

Cytochrome P450 2D6 = Cytochrome P450 2D6 (Homo sapiens, UniProt P10635); assay: Inhibition of CYP2D6 in human liver microsomes assessed as reduction in dextromethorphan-O demethylation; assay type: ADME
[12] = Solubility in basic pH; assay type: physicochemical
Cytochrome P450 3A4 [13] = target: T8, Cytochrome P450 3A4 (Homo sapiens, UniProt P08684); assay: Inhibition of CYP3A4 in human liver microsomes assessed as reduction in midazolam 1'-hydroxylation; assay type: ADME
P2Y purinoceptor 12 = P2Y purinoceptor 12 (Homo sapiens, UniProt Q9H244); assay: Displacement of [3H]-2-methyl-thio-adenosine 5'-diphosphate from human recombinant P2Y12 expressed in CHO cell membranes by scintillation counting method
Summary of the method: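 CHO cells expressing recombinant P2Y₁₂ receptors, incubated with tritium-labeled 2-methyl-thio-adenosine 5'-diphosphate plus test compound; IC₅₀ from displacement curves, each point in triplicate; reference compound run with every compound set, and set re-analyzed if its IC₅₀ fell outside pre-set 95% confidence interval.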

[14] = Half life in Wistar rat at 1 mg/kg, iv or 10 mg/kg, po; assay type: ADME, organism-based; details: in vivo
Summary of the method: (§1)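 Rats dosed by iv infusion at 1 mg/kg (n = 2) or orally at 10 mg/kg (n = 3); plasma levels measured, limit of quantification ca. 1 ng/mL.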

Cytochrome P450 3A4 [15] = target: T8, Cytochrome P450 3A4; assay: Inhibition of CYP3A4 in human liver microsomes assessed as reduction in testosterone 6beta-hydroxylation; assay type: ADME
Liver microsome [16] = assay: Metabolic stability assay in rat liver microsomes assessed as parent drug disappearance at 1 uM after 20 mins by HPLC and mass spectrometry method; assay type: ADME
[17] = Oral bioavailability in Wistar rat at 10 mg/kg; assay type: ADME, organism-based; details: Wistar, in vivo; summary of the method: as §1
Platelet [18] = assay: Inhibition of ADP-induced platelet aggregation in human platelet rich plasma by in-vitro light transmission aggregometry assay; assay type: functional; details: Homo sapiens, Platelet, Plasma
Summary of the method: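 Human platelet-rich plasma incubated with compound, aggregation induced by 3 µM ADP and read by light transmission aggregometry; IC₅₀ derived from concentration–response curve.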

Platelet [19] = assay: Inhibition of ADP-induced platelet aggregation in human platelet rich plasma assessed as remaining activity at 500 nM by in-vitro light transmission aggregometry assay; assay type: functional
Summary of the method: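 Light transmission aggregometry in human platelet-rich plasma; compound incubated, aggregation triggered with 3 µM ADP; remaining activity (RA) recorded at a single compound level (1000, 500 or 100 nM).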

[20] = Clearance in Wistar rat at 1 mg/kg, iv; assay type: ADME, organism-based; parameters: dose 1 mg/kg, route intravenous; details: in vivo; summary of the method: as §1
[21] = Volume of distribution at steady state in Wistar rat at 1 mg/kg, iv or 10 mg/kg, po; assay type: ADME, organism-based; details: in vivo, read-out: Vdss; summary of the method: as §1
[22] = Solubility in neutral pH; assay type: physicochemical
[23] = Potency shift, ratio of IC50 for inhibition of ADP-induced platelet aggregation in human platelet rich plasma to IC50 for displacement of [3H]-2-methyl-thio-adenosine 5'-diphosphate from human recombinant P2Y12 expressed in CHO cell membranes
Liver microsome [24] = assay: Metabolic stability assay in human liver microsomes assessed as parent drug disappearance at 1 uM after 20 mins by HPLC and mass spectrometry method; assay type: ADME
[25] = AUC in Wistar rat at 10 mg/kg, po; assay type: ADME, organism-based, Plasma; parameters: dose 10 mg/kg, route oral; details: Wistar, plasma; summary of the method: as §1
[26] = Lipophilicity, logD of the compound; assay type: physicochemical; details: octanol/water
[27] = Cmax in Wistar rat at 10 mg/kg, po; assay type: ADME, organism-based; parameters: dose 10 mg/kg, route oral; details: Wistar, in vivo; summary of the method: as §1
[28] = target: Voltage-gated inwardly rectifying potassium channel KCNH2 (Homo sapiens, UniProt Q12809); assay: Inhibition of human ERG expressed in HEK cells by patch-clamp assay; assay type: cell-based; details: hek293
Cytochrome P450 2C9 = Cytochrome P450 2C9 (Homo sapiens, UniProt P11712); assay: Inhibition of CYP2C9 in human liver microsomes assessed as reduction in diclofenac 4'-hydroxylation; assay type: ADME
Cytochrome P450 2C9, sequence (P11712 whole entry): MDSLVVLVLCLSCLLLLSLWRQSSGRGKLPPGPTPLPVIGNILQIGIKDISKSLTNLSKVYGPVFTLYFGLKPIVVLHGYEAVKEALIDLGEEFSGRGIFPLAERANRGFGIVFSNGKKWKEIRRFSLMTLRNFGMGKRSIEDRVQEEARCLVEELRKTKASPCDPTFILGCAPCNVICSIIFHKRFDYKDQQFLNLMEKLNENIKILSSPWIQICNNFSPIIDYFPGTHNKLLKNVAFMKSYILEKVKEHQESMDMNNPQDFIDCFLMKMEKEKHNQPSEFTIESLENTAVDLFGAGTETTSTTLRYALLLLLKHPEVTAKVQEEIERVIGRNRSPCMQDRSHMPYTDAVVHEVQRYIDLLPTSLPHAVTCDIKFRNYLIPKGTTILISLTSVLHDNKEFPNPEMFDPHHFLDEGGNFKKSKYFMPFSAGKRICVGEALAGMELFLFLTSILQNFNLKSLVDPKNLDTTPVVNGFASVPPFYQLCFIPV

T8 sequence (P08684 whole entry): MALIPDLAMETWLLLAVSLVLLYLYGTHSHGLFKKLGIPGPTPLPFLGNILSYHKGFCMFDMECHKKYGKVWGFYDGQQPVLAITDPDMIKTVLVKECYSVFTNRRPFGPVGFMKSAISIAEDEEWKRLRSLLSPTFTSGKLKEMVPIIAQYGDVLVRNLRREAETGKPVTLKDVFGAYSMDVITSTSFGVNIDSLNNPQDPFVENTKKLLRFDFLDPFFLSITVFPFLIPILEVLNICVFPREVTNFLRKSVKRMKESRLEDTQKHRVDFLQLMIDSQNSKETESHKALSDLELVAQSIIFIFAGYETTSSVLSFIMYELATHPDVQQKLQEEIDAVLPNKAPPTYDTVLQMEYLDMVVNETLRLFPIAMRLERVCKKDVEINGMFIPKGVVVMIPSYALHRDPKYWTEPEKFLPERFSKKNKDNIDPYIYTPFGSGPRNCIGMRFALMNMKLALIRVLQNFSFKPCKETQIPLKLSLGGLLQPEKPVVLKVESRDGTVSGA
P2Y purinoceptor 6 (Homo sapiens), sequence (Q15077 whole entry): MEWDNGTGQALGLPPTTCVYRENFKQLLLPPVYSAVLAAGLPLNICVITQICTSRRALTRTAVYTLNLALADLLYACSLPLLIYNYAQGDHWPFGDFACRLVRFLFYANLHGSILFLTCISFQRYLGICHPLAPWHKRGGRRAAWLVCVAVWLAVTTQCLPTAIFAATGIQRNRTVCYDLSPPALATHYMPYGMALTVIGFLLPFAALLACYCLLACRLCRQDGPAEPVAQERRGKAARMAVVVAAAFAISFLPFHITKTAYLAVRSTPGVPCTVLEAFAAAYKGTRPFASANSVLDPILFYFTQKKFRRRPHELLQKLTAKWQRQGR
P2Y purinoceptor 4 (Homo sapiens), sequence (P51582 whole entry): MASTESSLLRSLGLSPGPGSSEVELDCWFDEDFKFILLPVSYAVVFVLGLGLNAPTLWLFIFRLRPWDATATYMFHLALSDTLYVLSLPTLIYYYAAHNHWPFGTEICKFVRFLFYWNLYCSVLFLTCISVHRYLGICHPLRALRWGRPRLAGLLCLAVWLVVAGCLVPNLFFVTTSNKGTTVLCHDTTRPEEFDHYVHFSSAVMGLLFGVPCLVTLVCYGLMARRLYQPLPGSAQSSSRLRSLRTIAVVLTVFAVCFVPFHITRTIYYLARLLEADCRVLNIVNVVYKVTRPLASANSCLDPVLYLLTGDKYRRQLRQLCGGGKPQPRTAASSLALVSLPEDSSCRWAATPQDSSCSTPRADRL
Cytochrome P450 2D6, sequence (P10635 whole entry): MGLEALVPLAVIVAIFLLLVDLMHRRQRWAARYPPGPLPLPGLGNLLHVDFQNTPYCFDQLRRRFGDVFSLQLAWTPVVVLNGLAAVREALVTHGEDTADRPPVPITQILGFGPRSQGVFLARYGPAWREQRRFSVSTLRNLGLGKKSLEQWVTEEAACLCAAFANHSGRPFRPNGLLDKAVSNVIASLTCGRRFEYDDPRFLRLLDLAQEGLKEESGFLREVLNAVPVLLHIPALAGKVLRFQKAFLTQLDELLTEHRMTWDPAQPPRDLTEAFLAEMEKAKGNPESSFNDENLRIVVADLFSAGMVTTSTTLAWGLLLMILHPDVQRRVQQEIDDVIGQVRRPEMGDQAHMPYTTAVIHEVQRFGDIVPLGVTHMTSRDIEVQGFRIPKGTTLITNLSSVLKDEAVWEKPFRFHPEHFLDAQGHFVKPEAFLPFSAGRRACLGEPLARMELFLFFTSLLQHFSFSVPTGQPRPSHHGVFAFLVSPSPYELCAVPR
P2Y purinoceptor 2 (Homo sapiens), sequence (P41231 whole entry): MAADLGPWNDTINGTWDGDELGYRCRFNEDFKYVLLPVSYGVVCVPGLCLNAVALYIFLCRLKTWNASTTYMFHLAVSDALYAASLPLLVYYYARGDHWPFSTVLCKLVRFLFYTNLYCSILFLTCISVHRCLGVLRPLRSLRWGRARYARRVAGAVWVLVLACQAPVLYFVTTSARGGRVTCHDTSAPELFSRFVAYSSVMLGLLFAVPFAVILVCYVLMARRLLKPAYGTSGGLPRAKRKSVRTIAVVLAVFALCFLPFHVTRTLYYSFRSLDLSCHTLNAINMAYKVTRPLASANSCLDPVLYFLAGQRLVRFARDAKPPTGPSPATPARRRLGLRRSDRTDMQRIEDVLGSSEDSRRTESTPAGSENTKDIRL
Voltage-gated inwardly rectifying potassium channel KCNH2, sequence (Q12809 whole entry): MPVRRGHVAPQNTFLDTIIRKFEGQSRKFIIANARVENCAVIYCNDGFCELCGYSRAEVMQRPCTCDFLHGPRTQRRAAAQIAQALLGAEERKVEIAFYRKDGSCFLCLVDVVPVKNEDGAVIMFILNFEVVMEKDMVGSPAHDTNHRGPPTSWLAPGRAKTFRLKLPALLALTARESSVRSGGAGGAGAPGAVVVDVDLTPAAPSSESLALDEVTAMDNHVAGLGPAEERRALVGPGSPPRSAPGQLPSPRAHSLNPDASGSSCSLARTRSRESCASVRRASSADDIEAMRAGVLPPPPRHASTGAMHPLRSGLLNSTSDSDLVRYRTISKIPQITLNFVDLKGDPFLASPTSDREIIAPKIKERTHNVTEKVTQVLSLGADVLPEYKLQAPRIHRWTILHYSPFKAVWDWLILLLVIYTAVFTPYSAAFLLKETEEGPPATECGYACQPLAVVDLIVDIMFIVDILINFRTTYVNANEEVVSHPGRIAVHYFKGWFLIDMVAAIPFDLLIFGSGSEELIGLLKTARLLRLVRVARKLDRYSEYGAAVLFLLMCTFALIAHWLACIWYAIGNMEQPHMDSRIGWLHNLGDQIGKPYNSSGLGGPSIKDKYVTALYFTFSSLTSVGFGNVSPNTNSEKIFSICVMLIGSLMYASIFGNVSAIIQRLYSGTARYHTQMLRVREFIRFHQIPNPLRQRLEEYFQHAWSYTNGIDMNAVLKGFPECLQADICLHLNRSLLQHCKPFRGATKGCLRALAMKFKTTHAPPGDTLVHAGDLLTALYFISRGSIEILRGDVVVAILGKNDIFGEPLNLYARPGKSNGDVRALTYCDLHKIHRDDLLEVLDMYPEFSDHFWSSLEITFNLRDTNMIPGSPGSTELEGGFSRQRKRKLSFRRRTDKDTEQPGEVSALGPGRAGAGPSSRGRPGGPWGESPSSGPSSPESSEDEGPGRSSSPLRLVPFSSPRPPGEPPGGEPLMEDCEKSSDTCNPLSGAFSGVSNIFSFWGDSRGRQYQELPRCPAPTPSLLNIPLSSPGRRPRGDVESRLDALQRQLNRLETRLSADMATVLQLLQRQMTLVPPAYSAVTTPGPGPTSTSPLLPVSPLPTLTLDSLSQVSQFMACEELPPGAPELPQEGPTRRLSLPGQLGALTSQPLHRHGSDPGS
P2Y purinoceptor 1 (Homo sapiens), sequence (P47900 whole entry): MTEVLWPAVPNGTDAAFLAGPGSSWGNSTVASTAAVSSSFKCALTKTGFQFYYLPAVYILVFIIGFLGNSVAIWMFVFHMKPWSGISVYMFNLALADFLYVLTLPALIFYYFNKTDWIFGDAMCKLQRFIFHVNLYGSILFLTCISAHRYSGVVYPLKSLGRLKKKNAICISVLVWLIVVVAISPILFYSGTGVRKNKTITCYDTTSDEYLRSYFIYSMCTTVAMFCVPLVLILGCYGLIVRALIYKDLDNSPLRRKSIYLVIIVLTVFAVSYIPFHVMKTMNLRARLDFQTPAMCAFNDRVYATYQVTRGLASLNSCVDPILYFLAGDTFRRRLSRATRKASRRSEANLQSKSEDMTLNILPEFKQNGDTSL
P2Y purinoceptor 12, sequence (Q9H244 whole entry): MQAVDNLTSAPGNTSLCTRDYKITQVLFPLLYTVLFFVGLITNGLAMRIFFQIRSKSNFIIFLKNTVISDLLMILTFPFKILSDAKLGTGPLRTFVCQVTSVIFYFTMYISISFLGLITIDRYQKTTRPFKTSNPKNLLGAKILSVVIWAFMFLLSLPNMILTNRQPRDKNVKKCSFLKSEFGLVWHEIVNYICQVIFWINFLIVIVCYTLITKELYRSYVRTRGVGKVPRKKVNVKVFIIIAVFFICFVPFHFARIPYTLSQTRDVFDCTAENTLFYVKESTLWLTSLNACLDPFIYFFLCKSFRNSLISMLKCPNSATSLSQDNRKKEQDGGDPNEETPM

CCCCOC(=O)N1CCN(C(=O)[C@H](CCC(=O)O)NC(=O)c2cc([C@H]3C[C@@H]3COC)nc(-c3ccccc3)n2)CC1
inhibition [1]: inactive | inhibition [2]: inactive | inhibition [3]: inactive | inhibition [4]: inactive | inhibition [5]: inactive | inhibition [6]: inactive | inhibition [7]: inactive | inhibition [8]: inactive | inhibition [9]: inactive | inhibition [10]: inactive | inhibition [11]: inactive

CCOC(=O)N1CCN(C(=O)[C@H](CCC(=O)O)NC(=O)c2cc([C@@H]3C[C@H]3COC)nc(-c3ccccc3)n2)CC1
inhibition (INH) (Cytochrome P450 2D6): Not Active | solubility [12]: soluble | inhibition (INH) (Cytochrome P450 3A4 [13]): Not Active | IC50 (P2Y purinoceptor 12): 43 nM | half-life [14]: 33 min | inhibition (INH) (Cytochrome P450 3A4 [15]): Not Active | Stability (Liver microsome [16]): Stable | bioavailability [17]: 11% | IC50 (Platelet [18]): 589 nM | Activity (Platelet [19]): 30% | clearance [20]: 14 mL/min/kg | Vd [21]: 0.3 L/kg | solubility [22]: soluble | Ratio IC50 [23]: 14 | Stability (Liver microsome [24]): Stable | AUC [25]: 2.31 µM·h | logD [26]: 0.8 | Cmax [27]: 2820 nM | inhibition (INH) [28]: Not Active | inhibition (INH) (Cytochrome P450 2C9): Not Active
